Source: PubChem BioAssay AID1800 (The Scripps Research Institute Molecular Screening Center, 2009)
Out of some 290,000 compounds screened, about 1,600 (0.55%) were called active.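 How the source made its calls: active means inhibition above the mean of all tested compounds plus 3 SD, set per campaign (cut at about 35% in these data); inactive means the rest.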 This excerpt belongs to a sample that is enriched for actives.

The compounds below were run on Hepatitis C virus NS3 helicase (assay: inhibitors of HCV NS3 helicase, primary screen, biochemical, Cy5 molecular beacon fluorescence (AID 1800;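 further: 0% = DMSO wells and 100% = thioflavine S control wells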)). Settings: NS3 helicase DNA unwinding, at 10.9 µM, hits give high values.
Outline: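 test system = hepatitis C virus NS3 helicase domain fragment enzyme | reagent = annealed dual-labelled DNA beacon duplex, ATP-started | times = 1 h at 25 °C | detection = Cy5 fluorescence, 0 and 60 min reads | read-out basis = percent inhibition from t60/t0 fluorescence ratio | control set = DMSO and thioflavine S | replication = one well per compound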

SMILES	inhibition
Cc1ccc2nc(N3C(=O)C(O)=C(C(=O)c4ccco4)C3c3cccc(O)c3)sc2c1 (stereo not drawn)	25.4% (inactive)
CC(C)c1ccc(C2C(C(=O)c3ccco3)=C(O)C(=O)N2CC2CCCO2)cc1 (stereo not drawn)	55.9% (active)
C=CCOc1ccc(/C=C2/C(=O)ON=C2C)cc1OCC	16.9% (inactive)
O=C(Nc1ccccc1)c1ccco1	10.7% (inactive)
CCCn1c(C2CCCN2c2nc(-c3ccc(C)cc3)cs2)nc2cc(Cl)c(N3CCCCC3)cc21 (stereo not drawn)	35.5% (inactive)
CN(C)c1ccc(N/C=C/C(=O)C(F)(F)F)cc1	47.6% (active)
CCC(NC(=O)C1CCCC1)c1ccc(C)cc1 (stereo not drawn)	1.79% (inactive)
Cc1ccc(S(=O)(=O)NCCCn2ccnc2)cc1C(=O)NC(C)C	-0.51% (inactive)
CC(=O)Nc1ccc(NC(=O)COc2ncnc3ccccc23)cc1	8.73% (inactive)
CCN(CCCNC(=O)c1ccc2c(c1)NC(=O)CN2C)c1cccc(C)c1	2.74% (inactive)
Nc1c(Cl)cc(-c2csc(N3CCCC3c3nc4cc(Cl)c(Cl)cc4n3CCOCCO)n2)cc1Cl (stereo not drawn)	-4.48% (inactive)
CCc1noc(C)c1C(=O)N1CCCC(N2CCN(c3ccc(F)cc3)CC2)C1 (stereo not drawn)	8.93% (inactive)
Cc1ccc(S(=O)(=O)Oc2ccc(/C=N/NC(=O)c3ccncc3)cc2)cc1	-3.55% (inactive)
O=[N+]([O-])c1ccc2c(c1)Nc1nc3ccccc3nc1N2	3.43% (inactive)
O=C(O)C(c1ccccc1)N1C(=O)/C(=C\c2ccc(-c3cccc(Cl)c3)o2)SC1=S (stereo not drawn)	8.54% (inactive)
CCOc1cc(C2C(C(=O)c3ccco3)=C(O)C(=O)N2Cc2ccccc2)ccc1O (stereo not drawn)	9.26% (inactive)
CCC1(C(=O)c2ccccc2)C(c2cccc([N+](=O)[O-])c2)C1(C(=O)OC)C(=O)OC (stereo not drawn)	-10.6% (inactive)
O=C(CCCN1C(=O)/C(=C\c2ccco2)SC1=S)Nc1cccc2ccccc12	40.1% (active)
COc1ccc(/C=C2\SC(=S)N(CCCC(=O)NC3CCCC3)C2=O)cc1OC	19% (inactive)
CCOC(=O)/C=c1\s/c(=C\c2ccc(C#N)cc2)c(=O)n1CC(=O)Nc1cccc(C)c1C	12.5% (inactive)

SMILES	inhibition
O=C1OC(c2ccc(Cl)cc2)=N/C1=C\c1cccnc1	5.47% (inactive)
Cc1cccc(-n2ncc(Cl)c(Cl)c2=O)c1	10.4% (inactive)
O=S(=O)(Nc1ccc2nc(-c3ccco3)[nH]c2c1)c1ccccc1	-5.98% (inactive)
COc1ccc(OCC(=O)Nc2nnc(-c3ccco3)s2)cc1	58.5% (active)
CCOc1ccccc1/C=c1\sc2nc(-c3ccco3)nn2c1=O	27.9% (inactive)
O=C(NCc1ccccc1)C(=O)NCC1OCCN1S(=O)(=O)c1ccc(Br)cc1 (stereo not drawn)	-0.44% (inactive)
C#CCOc1ccc(/C=C2/C(=O)NN(c3ccccc3)C2=O)cc1OC	27.8% (inactive)
O=C(CN1CCN(CC(=O)Nc2ccc3c(c2)OCO3)CC1)Nc1ccc(F)cc1	2% (inactive)
O=C1CCN(C(=S)NCCc2ccccc2)CC1	-6.74% (inactive)
S=C(NCCc1ccccc1)N1CCCCC1	40.9% (active)
Cc1ccc(-c2ccnc3[nH]n(-c4ccccc4)c(=O)c23)cc1	15.7% (inactive)
CCC(NC(=O)c1ccccc1NC(=O)c1ccccc1)C(=O)NNC(=O)CSc1nc2ccccc2o1 (stereo not drawn)	-3.35% (inactive)
CC1Sc2ccc(S(=O)(=O)CCC(=O)NCc3ccccc3Cl)cc2NC1=O (stereo not drawn)	8.3% (inactive)
c1ccc(CSc2nnc(-c3ccco3)c(-c3ccco3)n2)cc1	38.3% (active)
CCSc1nsc(NC(=O)Nc2cccc(C(C)=O)c2)n1	38.8% (active)
COc1ccc(Cn2c(-c3ccc(Cl)cc3)c[n+]3ccccc23)cc1	-35.9% (inactive)
CC(C)CNC(=O)C(=O)Nc1ccc(N(C)C)cc1	-3.21% (inactive)
COc1ccc(C2C3=C(CCCC3=O)N(CC(=O)O)C3=C2C(=O)CCC3)cc1	2.66% (inactive)
NC(=O)C1CCN(CC(O)CSc2ccc(F)cc2)CC1 (stereo not drawn)	3.59% (inactive)
O=C(c1cnc(Cl)c(Cl)c1)N1CCN(S(=O)(=O)c2ccc(F)cc2)CC1	5.16% (inactive)

SMILES	inhibition
CC(NS(=O)(=O)c1ccc(OCC(=O)N2CCCC2)cc1)c1ccccc1 (stereo not drawn)	-5.83% (inactive)
NS(=O)(=O)c1ccc(-c2ccc(/C=C3\SC(=O)NC3=O)o2)cc1	60.5% (active)
O=C(CSc1ccc(-c2ccco2)nn1)Nc1cccc(F)c1	20.3% (inactive)
COc1cccc(CNC(=O)c2nnn(CC(=O)Nc3cc(Cl)ccc3C)c2N)c1	38.7% (active)
O=C(CSC(=S)N1CCCCC1)c1c(F)cccc1F	4.19% (inactive)
COc1ccc(C)cc1-n1nnnc1SCC(=O)c1cc(C)n(Cc2ccco2)c1C	52.1% (active)
COc1cc2ccccc2cc1C(=O)Nc1ccc(N2CCOCC2)cc1	-2.47% (inactive)
O=C(NC(=S)Nc1ccccc1N1CCCCC1)c1ccc(F)cc1	1.82% (inactive)
COC(=O)COc1ccc2c(c1C)O/C(=C\c1ccco1)C2=O	90.2% (active)
O=C(CCl)NNc1cccc(Cl)n1	60.9% (active)
O=C(Oc1ccc(F)cc1)N1CCOCC1	4.09% (inactive)
O=C(Nc1ccccc1C(=O)N1CCCCC1)c1ccco1	5.37% (inactive)
COC(=O)c1cc(S(=O)(=O)N2CCN(c3cc(C)ccc3C)CC2)c[nH]1	-25.3% (inactive)
Oc1oc(-c2ccccc2Br)nc1/C=N/c1ccccn1	-6.78% (inactive)
O=C(N/N=C/c1ccco1)c1ccc(NC(=O)C2CC2)cc1	2.86% (inactive)
COc1ccccc1CCCNC(=O)C1CCC(=O)N(CCN2CCOCC2)C1 (stereo not drawn)	7.14% (inactive)
CCNC(=O)N1CCCC(C(=O)c2ccc(-c3ccccc3)cc2)C1 (stereo not drawn)	-0.46% (inactive)
CC(C)C1Cc2c(sc3c2c(=O)n(-c2ccccc2)c2nncn32)CO1 (stereo not drawn)	1.09% (inactive)
